Experimental data reported in article PMC7305985 (Molecular cell, 2020).

B1: E662/3A: KAP1 PHD point mutant E662/E663 to A; GST-PHD-BD or FLAG-tagged KAP1 (protein)
chain: PGGGPGTLDDSATICRVCQKPGDLVMCNQCEFCFHLDCHLPALQDVPGAAWSCSLCHVLPDLKEEDGSLSLDGADSTGVVAKLSPANQRKCERVLLALFCHEPCRPLHQLATDSTFSLDQPGGTLDLTLIRARLQEKLSPPYSSPQEFAQDVGRMFKQFNKLTEDKADVQSIIGLQRFFETRMNEAFGDTKFSAVLVEPPPMSLPGAGLSSQELSGGPGDGP
modifications: left off: GST, N-terminal, kept
B2: L637A: control mutation L637 in flexible loop between the PHD and BD (protein)
chain: PGGGPGTLDDSATICRVCQKPGDAVMCNQCEFCFHLDCHLPALQDVPGEEWSCSLCHVLPDLKEEDGSLSLDGADSTGVVAKLSPANQRKCERVLLALFCHEPCRPLHQLATDSTFSLDQPGGTLDLTLIRARLQEKLSPPYSSPQEFAQDVGRMFKQFNKLTEDKADVQSIIGLQRFFETRMNEAFGDTKFSAVLVEPPPMSLPGAGLSSQELSGGPGDGP
modifications: left off: GST, N-terminal, kept

Key:
[1] = system: KAP1 target genes in shKAP1 HCT116 cells; assay: Reconstitution assay, RT-qPCR of KAP1 target genes; type: cell-based; conditions: shKAP1 HCT116, 48 hr; relative to shNT+GFP, normalized to RPL19, n=3; Figure 5H
[2] = system: KAP1 target gene promoters; assay: FLAG ChIP-qPCR of reconstituted KAP1 proteins; type: cell-based; conditions: shKAP1 HCT116, FLAG ChIP-qPCR, % Input, n=3; Figures 5I, 6F
Outline: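 Epitope-tagged KAP1 was re-expressed in shKAP1 HCT116 cells by 1 µg plasmid transfection over 48 hr. Anti-FLAG ChIP used 0.5% formaldehyde crosslinking (10 min) and 150 mM glycine quench. Beads were washed 4 times with each of RIPA, low-salt, high-salt, LiCl and TE buffers. Elution was 30 min at 65°C, de-crosslinking 4 hr at 65°C with proteinase K, and read-out was qPCR.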

mono-nucleosomes = assay: Nucleosome binding assay; design: species or system Human; conditions: relative to WT KAP1; overnight 4°C, pH 7.5; Figure 5E
Outline: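 GST-tagged protein, expressed in bacteria (0.1 mM IPTG, 3 hr, 37°C), was used at 2 µg with 2 µg recombinant biotinylated mono-nucleosomes. Pulldown was on StrepTactin agarose for 1 hr, with 4 washes and boiling elution. 5% input and 20% eluate were blotted with anti-GST 1:5000.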

Molecule	restoration of KAP1 target gene expression (WT and point mutants) [1]	localization to KAP1 target gene promoters [2]	reduction of KAP1's ability to interact with mono-nucleosomes (mono-nucleosomes)
B1	but not E662/3A, restored KAP1 target gene expression	but not E662/3A, localized to all tested gene promoters	~ 80%
B2	restored KAP1 target gene expression	localized to all tested gene promoters	
